For two molecules, Activity, T/C and Weight difference results are on record in ChEMBL document CHEMBL1124441, “Synthesis of congeners and prodrugs. 3. Water-soluble prodrugs of taxol with potent antitumor activity” (1989).

Holding throughout (format): functional, Mus musculus
Holding throughout (conditions): route intraperitoneal

Assay [1] has as its system B16. Kind of assay: Antitumor activity in B16 Melanoma system animals is indicated by survivors on day 4 at a dose of 24.5 mg/kg intraperitoneally. The essentials: (§1)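 B16 melanoma, 10^6 cells inoculated ip on day 0. Ip treatment started day 1, schedule Q01Dx09 (one dose daily for 9 days). The score is live animals on day 4 over total animals; early deaths are taken as drug toxicity.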

Assay [2] concerns B16. Kind of assay: Percent of median lifetime of test animals divided by the median lifetime of control animals at a dose of 49 mg/kg intraperitoneally. Put shortly: (§2)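 B16 melanoma, 10^6 cells ip on day 0, ip treatment from day 1, Q01Dx09 (single dose daily for 9 days). %T/C is median lifetime of treated over untreated tumored controls, times 100. Early deaths are assessed on day 4 for toxicity. Cures are animals alive on the last test day.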

The test system of assay [3] is B16. Briefly: Difference in body weight in grams between test and control animals at a dose of 24.5 mg/kg intraperitoneally. The essentials:
(§3)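 B16 melanoma, 10^6 cells ip on day 0, then ip dosing from day 1, once daily for 9 days (Q01Dx09). The value is the body-weight difference in grams, treated minus tumored control animals.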

In assay [4] the test system is B16. Kind of assay: Difference in body weight in grams between test and control animals at a dose of 12.25 mg/kg intraperitoneally. Put shortly:
as §3

Assay [5] concerns B16. Briefly: Difference in body weight in grams between test and control animals at a dose of 49 mg/kg intraperitoneally. Put shortly:
as §3

Assay [6] has as its system B16. Kind of assay: Percent of median lifetime of test animals divided by the median lifetime of control animals at a dose of 24.5 mg/kg intraperitoneally. Put shortly: as §2
Assay [7] has as its system B16. Kind of assay: Antitumor activity in B16 Melanoma system animals is indicated by survivors on day 4 at a dose of 6.13 mg/kg intraperitoneally. The essentials:
as §1

Assay [8] relates to B16. Kind of assay: Antitumor activity in B16 Melanoma system animals is indicated by survivors on day 4 at a dose of 49 mg/kg intraperitoneally. Put shortly: as §1
Assay [9] relates to B16. Briefly: Percent of median lifetime of test animals divided by the median lifetime of control animals at a dose of 12.25 mg/kg intraperitoneally. The essentials:
as §2

Assay [10] concerns B16. Kind of assay: Difference in body weight in grams between test and control animals at a dose of 6.13 mg/kg intraperitoneally. The essentials:
as §3

Assay [11] deals with B16. Kind of assay: Percent of median lifetime of test animals divided by the median lifetime of control animals at a dose of 6.13 mg/kg intraperitoneally. The essentials: as §2
Assay [12] relates to B16. Briefly: Antitumor activity in B16 Melanoma system animals is indicated by survivors on day 4 at a dose of 12.25 mg/kg intraperitoneally. Put shortly: as §1
Assay [13] has as its system B16. Briefly: Percent of median lifetime of test animals divided by the median lifetime of control animals at a dose of 25 mg/kg intraperitoneally. Put shortly: (§4)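 B16 melanoma inoculated ip (10⁶ cells) on day 0. Daily ip treatment for 9 days (Q01Dx09) begins day 1, dosed per injection in mg/kg. %T/C is the median lifespan of treated animals divided by that of tumored untreated controls, ×100. Cures are animals alive on the last test day. Toxic deaths are assessed on day 4.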

The subject of assay [14] is B16. Briefly: Antitumor activity in B16 Melanoma system animals is indicated by survivors on day 4 at a dose of 25 mg/kg intraperitoneally. Put shortly:
as §1

The subject of assay [15] is B16. Briefly: Difference in body weight in grams between test and control animals at a dose of 6.25 mg/kg intraperitoneally. The essentials:
(§5)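 B16 melanoma system: 10⁶ tumor cells inoculated ip on day 0. Drug given ip once daily for 9 days (Q01Dx09) starting day 1, dose as mg/kg body weight per injection. Read-out is the body-weight difference in grams, treated minus control animals. Early deaths, taken as toxicity, are scored on day 4.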

The test system of assay [16] is B16. Briefly: Antitumor activity in B16 Melanoma system animals is indicated by survivors on day 4 at a dose of 12.5 mg/kg intraperitoneally. The essentials: as §1
For assay [17], the system named is B16. Kind of assay: Antitumor activity in B16 Melanoma system animals is indicated by survivors on day 4 at a dose of 6.25 mg/kg intraperitoneally. Put shortly: as §1
Assay [18] deals with B16. Kind of assay: Antitumor activity in B16 Melanoma system animals is indicated by survivors on day 4 at a dose of 50 mg/kg intraperitoneally. The essentials: as §1
Assay [19] relates to B16. Briefly: Percent of median lifetime of test animals divided by the median lifetime of control animals at a dose of 50 mg/kg intraperitoneally. The essentials:
as §4

For assay [20], the system named is B16. Kind of assay: Difference in body weight in grams between test and control animals at a dose of 25 mg/kg intraperitoneally. Put shortly:
as §5

The test system of assay [21] is B16. Briefly: Percent of median lifetime of test animals divided by the median lifetime of control animals at a dose of 12.5 mg/kg intraperitoneally. The essentials: as §4
Assay [22] deals with B16. Kind of assay: Percent of median lifetime of test animals divided by the median lifetime of control animals at a dose of 6.25 mg/kg intraperitoneally. The essentials:
as §4

Assay [23] deals with B16. Briefly: Difference in body weight in grams between test and control animals at a dose of 50 mg/kg intraperitoneally. Put shortly:
as §5

For assay [24], the system named is B16. Briefly: Difference in body weight in grams between test and control animals at a dose of 12.5 mg/kg intraperitoneally. The essentials:
as §5

Regarding `CC(=O)OC1C(=O)[C@@]2(C)[C@H]([C@H](OC(=O)c3ccccc3)[C@]3(O)CC(OC(=O)C(OC(=O)CCCC(=O)[O-])C(NC(=O)c4ccccc4)c4ccccc4)C(C)=C1C3(C)C)[C@]1(OC(C)=O)CO[C@@H]1C[C@@H]2O.[Na+]` (some centres undefined), the Activity is given as 7 in the assay on B16 [1], 8 in the assay on B16 [7], 7 with B16 [8] and 8 in the assay with B16 [12]. Besides, the T/C (as a rule, the ratio of treated to control) stood at 339% with B16 [2], 225% in the assay on B16 [6], 192% in the assay on B16 [9] and 159% with B16 [11]. Further, the Weight difference in the assay on B16 [3] is given as 1.5 g; in the assay with B16 [4] it was 0.6 g; in the assay on B16 [5] it was 0.8 g; in the assay with B16 [10], 0.4 g.
As for `CC(=O)OC1C(=O)[C@@]2(C)[C@H]([C@H](OC(=O)c3ccccc3)[C@]3(O)CC(OC(=O)C(OC(=O)CCC(=O)O)C(NC(=O)c4ccccc4)c4ccccc4)C(C)=C1C3(C)C)[C@]1(OC(C)=O)CO[C@@H]1C[C@@H]2O.CNC[C@H](O)[C@@H](O)[C@H](O)[C@H](O)CO` (some centres undefined), the T/C with B16 [13] is reported as 176%; in the assay on B16 [19] it was 241%; in the assay on B16 [21], 134%; with B16 [22], 125%. For the same molecule, the Activity with B16 [14], with B16 [16], in the assay with B16 [17] and in the assay on B16 [18] was 10 throughout. In addition, the Weight difference was -0.2 g in the assay with B16 [15], 0.3 g with B16 [20], -0.6 g with B16 [23] and 0.3 g in the assay on B16 [24].
